The values below come from ChEMBL document CHEMBL3259662 (ACS Med Chem Lett, 2014).

For one data set, the system named is SK-OV-3. As to the kind of experiment: Cytotoxicity against human SKOV3 cells assessed as cell viability after 48 hrs by neutral red uptake assay. It counts as cell-based. Particulars: sk-ov-3, 48 h. The essentials: (§1)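 Neutral red uptake assay in human cancer lines SK-MEL, KB, BT-549 and SK-OV-3 and in noncancerous mammalian kidney cells VERO and LLC-PK1. The highest tested concentration was 10 μg/mL.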

In another data set the test system is LLC-PK1. The experiment in a line: Cytotoxicity against pig LLC-PK1 cells assessed as cell viability after 48 hrs by neutral red uptake assay. It counts as cell-based, Sus scrofa. Particulars: llc-pk1, 48 h. Put shortly:
as §1

Data set [1] can be described thus: Selectivity index, ratio of cytotoxicity for human SKOV3 cells to IC50 for Cryptococcus neoformans ATCC 90113. It counts as toxicity, cell-based, SK-OV-3. The note with it: read-out: Selectivity Index.
Data set [2] can be described thus: Selectivity index, ratio of cytotoxicity for human SK-MEL cells to IC50 for Cryptococcus neoformans ATCC 90113. It is filed as toxicity, cell-based. The note with it: read-out: Selectivity Index.
Data set [3] in a line: Selectivity index, ratio of cytotoxicity for human BT549 cells to IC50 for Cryptococcus neoformans ATCC 90113. Particulars: read-out: Selectivity Index. It counts as toxicity, cell-based, BT-549.
In a further data set the test system is KB. As to the kind of experiment: Cytotoxicity against human KB cells assessed as cell viability after 48 hrs by neutral red uptake assay. It is filed as cell-based. Put shortly:
as §1

Data set [4] in a line: Selectivity index, ratio of cytotoxicity for pig LLC-PK1 cells to IC50 for Cryptococcus neoformans ATCC 90113. It is filed as toxicity, cell-based. The note with it: read-out: Selectivity Index.
A further data set concerns Escherichia coli. As to the kind of experiment: Antibacterial activity against Escherichia coli ATCC 35218 after 16 to 20 hrs by CLSI method. It is filed as functional, organism-based.
For the next data set, the system named is Pichia kudriavzevii. The experiment in a line: Antifungal activity against Candida krusei by CLSI method. It is filed as functional, organism-based.
A further data set relates to SK-MEL. The experiment in a line: Cytotoxicity against human SK-MEL cells assessed as cell viability after 48 hrs by neutral red uptake assay. It counts as cell-based. The essentials:
as §1

The subject of a further data set is BT-549. As to the kind of experiment: Cytotoxicity against human BT549 cells assessed as cell viability after 48 hrs by neutral red uptake assay. It is filed as cell-based. The note with it: bt-549, 48 h. Put shortly: as §1
For another data set, the system named is Candida albicans. As to the kind of experiment: Antifungal activity against Candida albicans by CLSI method. It is filed as functional, organism-based.
A further data set deals with Nakaseomyces glabratus. The experiment in a line: Antifungal activity against Candida glabrata by CLSI method. It is filed as functional, organism-based.
A further data set has as its system Cryptococcus neoformans. The experiment in a line: Antifungal activity against Cryptococcus neoformans ATCC 90113 after 70 to 74 hrs by CLSI method. It counts as functional, organism-based. Particulars: for IC50 / MIC: Cryptococcus neoformans, ATCC 90113. The essentials: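 Growth inhibition of C. neoformans per the CLSI protocol. […] MIC is the lowest test concentration with no detectable growth. MFC is the lowest concentration killing 100% of the organism.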

A short description of data set [5]: Selectivity index, ratio of cytotoxicity for human KB cells to IC50 for Cryptococcus neoformans ATCC 90113. It is filed as toxicity, cell-based. Particulars: read-out: Selectivity Index.
For another data set, the system named is Aspergillus fumigatus. As to the kind of experiment: Antifungal activity against Aspergillus fumigatus by CLSI method. It is filed as functional, organism-based.
Data set [6] in a line: Selectivity index, ratio of cytotoxicity for African green monkey Vero cells to IC50 for Cryptococcus neoformans ATCC 90113. It is filed as toxicity, cell-based. Particulars: read-out: Selectivity Index.
The subject of another data set is Vero. As to the kind of experiment: Cytotoxicity against African green monkey Vero cells assessed as cell viability after 48 hrs by neutral red uptake assay. It is filed as cell-based. Particulars: chlorocebus sabaeus. Put shortly:
as §1

The nature of data set [7]: Retention time of the compound by reverse phase HPLC analysis. It counts as physicochemical. Put shortly:
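Reverse-phase HPLC on a C-18 column (25 cm × 4.6 mm, 5 μM) at 1 mL/min over 40 min. The gradient ran 85−5% with A = 0.1% TFA in H2O and B = 0.1% TFA in CH3CN. Detection was at 220 nm.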

Values after ≈ are worked out from the molar mass of the structure shown. Active and inactive are the calls of the source. The calls are words filed in the database; no cut-off is given here.

Take `N=C(N)NCCC[C@H](NC(=O)[C@H](Cc1c[nH]c(-c2ccccc2)n1)NC(=O)[C@@H](N)CCCNC(=N)N)C(=O)NCc1ccccc1`: the Activity in the data set with SK-OV-3, in the data set with LLC-PK1, in the data set with KB, with SK-MEL, in the data set on BT-549 and in the data set on Vero was over 10 µg/mL throughout. For the same compound, the selectivity ratio in data set [1], in [2], in data set [3], in data set [4], in [5] and in data set [6] was over 13.7 each time. The result with Escherichia coli, in the data set on Pichia kudriavzevii, in the data set on Candida albicans, in the data set with Nakaseomyces glabratus and with Aspergillus fumigatus was inactive. Further, in the data set on Cryptococcus neoformans, the MFC100 is 1.25 mg/L (≈ 1.98 µM). In addition, 0.73 mg/L (≈ 1.15 µM) corresponded to half-maximal inhibition in the data set on Cryptococcus neoformans (IC50). The MIC (as a rule, the lowest concentration that inhibits growth of the organism) against Cryptococcus neoformans was 1.25 mg/L (≈ 1.98 µM).

Regarding `COC(=O)[C@H](CCCNC(=N)N)NC(=O)[C@H](Cc1c[nH]c(-c2ccc(C(C)(C)C)cc2)n1)NC(=O)[C@@H](N)CCCNC(=N)N`, the Activity with SK-OV-3, in the data set with LLC-PK1, in the data set on KB, in the data set on SK-MEL, in the data set on BT-549 and in the data set with Vero was over 10 µg/mL throughout. Further, the selectivity ratio in [1], in data set [2], in [3], in data set [4], in data set [5] and in [6] was over 16.3 each time. The outcome in the data set with Escherichia coli, in the data set on Pichia kudriavzevii, in the data set on Candida albicans, in the data set on Nakaseomyces glabratus and in the data set with Aspergillus fumigatus was inactive. Also, the MFC100 in the data set on Cryptococcus neoformans amounted to 1.25 mg/L (≈ 2.04 µM). Moreover, 0.61 mg/L (≈ 0.994 µM) corresponded to half-maximal inhibition in the data set with Cryptococcus neoformans (IC50). Also, the MIC in the data set with Cryptococcus neoformans was found to be 1.25 mg/L (≈ 2.04 µM).

As to `COC(=O)[C@H](CCCNC(=N)N)NC(=O)[C@H](Cc1c[nH]c(-c2ccc(C(C)(C)C)cc2)n1)NC(=O)[C@H](CCCNC(=N)N)NC(=O)OC(C)(C)C`, the Activity with SK-OV-3, with LLC-PK1, with KB, with SK-MEL, in the data set on BT-549 and in the data set with Vero was over 10 µg/mL in each case. Also, the selectivity ratio in [1], in [2], in [3], in data set [4], in [5] and in data set [6] was over 14.1 each time. Also, the result in the data set with Escherichia coli, in the data set with Pichia kudriavzevii, in the data set on Candida albicans, with Nakaseomyces glabratus and with Aspergillus fumigatus was inactive. Besides, the MFC100 in the data set with Cryptococcus neoformans came to 1.25 mg/L (≈ 1.75 µM). The midpoint of inhibition with Cryptococcus neoformans, the IC50, lay at 0.71 mg/L (≈ 0.995 µM). Also, inhibition of growth against Cryptococcus neoformans (MIC) required 1.25 mg/L (≈ 1.75 µM). The compound also yielded a Retention_time in data set [7] of 20.91 min.

On to `COc1ccc(-c2nc(C[C@H](NC(=O)[C@H](CCCNC(=N)N)NC(=O)OC(C)(C)C)C(=O)N[C@@H](CCCNC(=N)N)C(=O)NCc3ccccc3)c[nH]2)cc1`, for which the Activity in the data set with SK-OV-3, with LLC-PK1, in the data set on KB, with SK-MEL, in the data set on BT-549 and in the data set on Vero was over 10 µg/mL throughout. Besides, the selectivity ratio in [1], in data set [2], in data set [3], in data set [4], in [5] and in data set [6] was over 14.7 in each case. Moreover, the outcome in the data set on Escherichia coli, in the data set on Pichia kudriavzevii, with Candida albicans, in the data set with Nakaseomyces glabratus and in the data set with Aspergillus fumigatus was inactive. The compound also displayed an MFC100 in the data set with Cryptococcus neoformans of 5 mg/L (≈ 6.55 µM). The IC50 (in general, the concentration that inhibits the measured activity by half) in the data set with Cryptococcus neoformans came out at 0.68 mg/L (≈ 0.891 µM). Inhibition of growth in the data set with Cryptococcus neoformans (MIC) required 2.5 mg/L (≈ 3.28 µM). For the same compound, the Retention_time in [7] turned out to be 18.93 min.

For the compound `Cc1ccc(-c2nc(C[C@H](NC(=O)[C@@H](N)CCCNC(=N)N)C(=O)N[C@@H](CCCNC(=N)N)C(=O)NCc3ccccc3)c[nH]2)cc1`, the Activity with SK-OV-3, in the data set on LLC-PK1, in the data set with KB, in the data set with SK-MEL, with BT-549 and in the data set on Vero was over 10 µg/mL in each case. In addition, the selectivity ratio in [1], in data set [2], in data set [3], in data set [4], in [5] and in [6] was over 28.6 each time. Also, the outcome with Escherichia coli, in the data set on Pichia kudriavzevii, with Candida albicans, in the data set on Nakaseomyces glabratus and with Aspergillus fumigatus was inactive. In the data set with Cryptococcus neoformans, this compound came in with an MFC100 of 10 mg/L (≈ 15.5 µM). Also, inhibition in the data set on Cryptococcus neoformans was half-maximal at 0.35 mg/L (≈ 0.541 µM) (IC50). The MIC against Cryptococcus neoformans was found to be 0.63 mg/L (≈ 0.974 µM).

Take `C[C@@H]1[C@H](O)[C@@H](C)/C=C/C=C/C=C/C=C/C=C/C=C/C=C/[C@H](O[C@@H]2O[C@H](C)[C@@H](O)[C@H](N)[C@@H]2O)C[C@@H]2O[C@](O)(C[C@@H](O)C[C@@H](O)[C@H](O)CC[C@@H](O)C[C@@H](O)CC(=O)O[C@H]1C)C[C@H](O)[C@H]2C(=O)O` [AMPHOTERICIN B]: in the data set with Cryptococcus neoformans, the MFC100 was 1.25 mg/L (≈ 1.35 µM) and the MIC amounted to 1.25 mg/L (≈ 1.35 µM).

For the compound `COC(=O)[C@H](CCCNC(=N)N)NC(=O)[C@H](Cc1c[nH]c(-c2ccc(-c3ccccc3)cc2)n1)NC(=O)[C@@H](N)CCCNC(=N)N`, the Activity with SK-OV-3, in the data set on LLC-PK1, in the data set with KB, in the data set with SK-MEL, in the data set with BT-549 and in the data set on Vero was over 10 µg/mL each time. Moreover, the selectivity ratio in data set [1], in data set [2], in data set [3], in data set [4], in [5] and in data set [6] was over 16.9 each time. The result in the data set with Escherichia coli, in the data set on Pichia kudriavzevii, in the data set with Candida albicans, with Nakaseomyces glabratus and in the data set on Aspergillus fumigatus was inactive. This compound returned an MFC100 against Cryptococcus neoformans of 1.25 mg/L (≈ 1.97 µM). For the same compound, the midpoint of inhibition in the data set on Cryptococcus neoformans, the IC50, lay at 0.59 mg/L (≈ 0.931 µM). It took 1.25 mg/L (≈ 1.97 µM) to inhibit growth in the data set on Cryptococcus neoformans (MIC).

For the compound `COC(=O)[C@H](CCCNC(=N)N)NC(=O)[C@H](Cc1c[nH]c(-c2ccc(OC)cc2)n1)NC(=O)[C@@H](N)CCCNC(=N)N`, the Activity in the data set with SK-OV-3, in the data set with LLC-PK1, in the data set on KB, in the data set with SK-MEL, in the data set with BT-549 and in the data set on Vero was over 10 µg/mL in each case. In addition, the selectivity ratio in data set [1], in [2], in [3], in [4], in data set [5] and in data set [6] was over 2.5 in each case. Further, the outcome with Escherichia coli, in the data set on Pichia kudriavzevii, with Candida albicans, in the data set on Nakaseomyces glabratus and in the data set with Aspergillus fumigatus was inactive. The MFC100 with Cryptococcus neoformans was 5 mg/L (≈ 8.51 µM). In addition, half-maximal inhibition in the data set on Cryptococcus neoformans (IC50) was put at 3.93 mg/L (≈ 6.69 µM). In the data set with Cryptococcus neoformans, this compound gave an MIC of 5 mg/L (≈ 8.51 µM).
